V1aR counter – V1a receptor agonism, counter-screen for OXTR agonists; P37288; CHO-V1R cells, Fluo-8 calcium fluorescence, agonist mode; 0% DMSO, 100% 3 nM vasopressin; activation, % at 3 µM; 0.25% of 320,000 active;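 active = activation above the mean activation of all tested compounds plus 3 SD, per screening run, cut at about 20% in these data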;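 note: signal is peak over basal fluorescence ratio across a 100 second FLIPR read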
OXTR agonist – agonists of human oxytocin receptor | P30559 | CHO-OTR cells, Fluo-8 calcium fluorescence; normalized: DMSO 0%, oxytocin 100% | activation, % at 3 µM | 0.32% of 320,000 active | AID 2435;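 active = activation above the mean of all tested compounds plus 3 SD, cutoff set per screening run, cut at about 20% in these data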;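 note: peak over basal fluorescence ratio from a 100 s FLIPR kinetic read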
TAAR1 antag – human TAAR1 antagonism; AID 624466; 1.5% of 360,000 active; CHO RD-HGA16 TAAR1, Fluo-8 calcium fluorescence, antagonist; Q96RJ0; inhibition, % at 3 µM;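 active = inhibition above a per-plate cutoff, the mean inhibition of test compounds on that plate plus 3 SD, cut at about 49% in these data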;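 note: 0% = DMSO plus EC80 beta-PEA response and 100% = DMSO alone without agonist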
Target sequence (Q96RJ0 whole entry, looked up): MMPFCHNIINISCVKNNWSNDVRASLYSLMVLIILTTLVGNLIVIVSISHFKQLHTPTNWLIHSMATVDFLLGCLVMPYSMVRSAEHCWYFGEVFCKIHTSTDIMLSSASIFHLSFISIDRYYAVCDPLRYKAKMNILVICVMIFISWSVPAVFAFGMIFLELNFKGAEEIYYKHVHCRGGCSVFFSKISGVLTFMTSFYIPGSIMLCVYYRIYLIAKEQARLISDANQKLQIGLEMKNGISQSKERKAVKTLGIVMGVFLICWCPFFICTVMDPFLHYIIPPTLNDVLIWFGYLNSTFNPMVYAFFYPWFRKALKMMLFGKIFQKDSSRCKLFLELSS
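Test system: hTAAR1-expressing CHO RD-HGA16 cells, Gα16-coupled; Probe or stimulus: EC80 β-phenethylamine stimulus; Compound dosing: single nominal final test compound concentration of 3 µM; Timing: 140 s kinetic read after compound, 140 s after agonist; Signal: Fluo-8 calcium-sensitive fluorescence; Measure: % inhibition of agonist calcium response; Controls: DMSO and EC80 PEA controls.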
OXTR potentiator – potentiators of human oxytocin receptor | P30559 | activation, % at 3 µM | CHO-OTR cells, Fluo-8 calcium fluorescence, potentiator mode; 0% = oxytocin EC15, 100% = EC100 | AID 2445 | 0.061% of 320,000 active;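 active = activation above that plate's cutoff, the mean activation of tested compounds plus 3 SD, cut at about 6.6% in these data, passing the limit was not always enough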;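 note: 100% uses oxytocin at 75 nM as the full agonist control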
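test system = CHO-OTR cells, human receptor | compound = single-point 3.0 µM | schedule = 6 min compound pre-incubation at room temperature, 100 s kinetic read | signal = Fluo-8 no-wash calcium dye fluorescence, excitation 470-495 nm, emission 515-575 nm | repeats = single well per compound, singlicate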
TAAR1 ag – human TAAR1 agonism; Q96RJ0; activation, % at 3 µM; 0.99% of 360,000 active; AID 624467; CHO RD-HGA16 TAAR1, Fluo-8 calcium fluorescence; vehicle wells 0%, saturating PEA agonist 100%;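 active = activation above the mean activation of all test compounds in the run plus 3 SD, cut at about 38% in these data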
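test system = CHO RD-HGA16 cells carrying human TAAR1 plus Gα16 | schedule = 17-24 h seeding, 75 min 37 °C dye, 30 min RT | compound dosing = 3 µM single concentration | control set = DMSO and PEA EC100 | replicates = n 1 | signal = Fluo-8 fluorescence, 5 s baseline then 140 s kinetic read | measure = percent activation vs PEA EC100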
Numbers without * were called inactive; · = not tested or not shown. This is a sample that favours compounds with a hit; in the whole collection about 2.3% have one here.

SMILES | V1aR counter | OXTR agonist | TAAR1 antag | OXTR potentiator | TAAR1 ag
CN(c1ccccc1)S(=O)(=O)c1cccc(NC(=O)c2ccc3ncsc3c2)c1 | 4 | 4 | 60* | -12 | 9
Nc1ccn([C@@H]2O[C@H](CNC(=O)[C@@H](Cc3cccnc3)NC=O)[C@@H](O)[C@H]2O)c(=O)n1 | · | · | 11 | · | 0
CCC(NC(=O)c1cc(COc2ccc(F)cc2Cl)on1)c1ccncc1 (stereo not drawn) | · | · | 24 | · | 43*
COc1cccc(-c2cnc3c(NC(C)=O)cc(-c4ccccc4OC)cn23)c1 | · | · | 57* | · | 5
COc1ccc2[nH]c3c4c(ccc3c2c1)C(=O)C=CC4=O | · | · | 77* | · | 44*
O=C1COc2ccc(C(=O)COC(=O)c3ccc(F)cc3Cl)cc2N1 | 7 | 3 | 57* | -7 | 12
O=C(/C=C/c1ccccc1)Nc1cccc(C(=O)NCCCCc2ccccc2)c1 | · | · | 67* | · | 12
FC(F)(F)c1nc(-c2cccs2)ncc1-c1nnnn1-c1ccc(Cl)cc1 | 0 | -2 | 59* | -16 | 6
C[C@@H]1CN([C@H](C)CO)C(=O)CCCn2nncc2CO[C@H]1CN(C)C(=O)Nc1ccc2c(c1)OCCO2 | · | · | -16 | · | 0
O=C(Nc1ccc(Cc2ccncc2)cc1)c1ccc(S(=O)(=O)N2CCCC2)cc1 | · | · | 57* | · | 22
CC(=O)Nc1sc(/C(C#N)=C\c2cccc(Cl)c2)nc1-c1ccc(C)cc1 | 5 | 10 | 52* | -3 | 33
CN(CC(=O)NCCCN1CCOCC1)S(=O)(=O)c1cc(Cl)ccc1Cl | · | · | -18 | · | 2
O=C(Nc1ccc([N+](=O)[O-])cc1)c1cc2ccccc2nc1Cl | 8 | 6 | 51* | -7 | 9
N#CC(C#N)=C1C=C2C=C(N3CCCCC3)CCC2CC1 (stereo not drawn) | 617* | 921* | · | -12 | ·
COc1cc(/C=C2/C(=N)N3C(SC)=NSC3=NC2=O)ccc1OC(=O)c1ccco1 | 0 | 0 | -4 | -4 | -1
Cc1nc2ccccc2c(=O)n1/N=C/c1ccccc1O | 1 | 2 | 7 | -2 | -2
COc1ccccc1CN1CC(C(=O)NCCN(C)CCc2ccccc2)CCC1=O (stereo not drawn) | 0 | 0 | -24 | 10 | 39*
CCOC(=O)Cc1ccc(Nc2nc(NCc3ccccc3)nc3ccsc23)cc1 | · | · | 72* | · | 2
COC(=O)c1cc2c(c3c4ccccc4n(S(=O)(=O)c4cccc(C)c4)c13)C(=O)N(Cc1ccccc1OC)C2 | · | · | 3 | · | -1
CCN(CC)S(=O)(=O)c1ccc(N2CCOCC2)c(NC(=O)c2ccc3ccccc3c2)c1 | 0 | -1 | -11 | -3 | -1
COCCCNC(=O)C[C@H]1C[C@@]2(C(=O)OC)C(=C[C@H](C(C)(C)C)O[C@@H]2C)N(CCc2ccc(OC)c(OC)c2)C1=O | · | · | -9 | · | 1
COc1ccc(C(C)c2cc3c(cc2OCC(=O)O)OCO3)cc1 (stereo not drawn) | · | · | -5 | · | -1
Cc1ccc2nc(CN(C)C(=O)[C@@H](Cc3ccccc3)NC(=O)[C@H]3O[C@@H](n4cnc(C(N)=O)n4)[C@H](O)[C@@H]3O)[nH]c2c1 | · | · | -21 | · | 0
Clc1ccccc1NN(Cc1ccncc1)c1ccccc1Cl | · | · | 38 | · | 9
Cc1ccc2c(c1)nnn2C1CCN(S(=O)(=O)c2ccc3ccccc3c2)CC1 | 2 | 1 | 8 | -3 | 3
SMILES | V1aR counter | OXTR agonist | TAAR1 antag | OXTR potentiator | TAAR1 ag
COc1ccc(S(=O)(=O)Nc2cc3c4c(c2)CCN4C(=O)CC3)cc1C | 0 | 0 | -20 | -9 | 0
O=C(Nc1ccc(C(=O)O)cc1)Nc1ccc([N+](=O)[O-])cc1 | 0 | 1 | 11 | 6 | 2
O=C(Nc1ccc2c(c1)CCCN2C(=O)c1ccccc1)c1ccccc1 | 6 | -1 | 58* | -1 | 12
COCCN1Cc2cccc(C(=O)Nc3cccc(-c4nc5ccccc5[nH]4)c3)c2C1=O | 0 | -1 | 61* | -6 | 6
CCOC1=C2CN(S(=O)(=O)c3ccc(C)cc3)CC[C@@H]2N(S(=O)(=O)c2ccc(C)cc2)[C@H](c2ccccc2)C1 | · | · | 2 | · | 1
COc1cccc(NC(=O)CN(C)C(=O)c2cn(-c3ccccc3)nc2-c2cccnc2)c1 | 1 | 0 | 44 | -4 | 12
Cc1ccc(S(=O)(=O)N(CC(=O)Nc2ccccc2C(=O)O)c2ccccc2C)cc1 | 0 | -1 | 5 | -9 | 4
CN(C)S(=O)(=O)c1cc(NC(=O)c2cc(=O)c3ccccc3o2)ccc1Cl | 2 | 2 | 47 | -14 | 44*
Cc1cc(/C=C2/C(=O)N(C)C(=S)N2C)ccc1N1CCCC1 | 29* | 23* | 48 | -21 | 26
CC(C)[C@H](NC(=O)OCc1ccccc1)C(=O)OCc1cc(=O)oc2cc(O)ccc12 | 5 | 5 | 54* | -16 | 5
N#C/C(=C/c1ccc(O)cc1)C(=O)NCc1ccc(Cl)cc1 | 7 | 13 | 4 | -8 | 34
Nc1ccc2nc3c(=O)n(CCc4ccccc4)c(=O)[nH]c3nc2c1 | 69* | 96* | 24 | -22 | 56*
Cc1ccc2c(c1)nnn2C1CCN(S(=O)(=O)c2cccc(S(=O)(=O)N(C)C)c2)CC1 | 11 | 9 | 56* | -24 | 19
CC(C)c1nnc(N2C(=O)C(O)=C(C(=O)c3cccs3)C2c2ccccc2)s1 (stereo not drawn) | · | · | 25 | · | 40*
Cc1ccc(SC(C)C(=O)Nc2ccc(S(=O)(=O)N3CCOCC3)cc2)cc1 (stereo not drawn) | 8 | 9 | 22 | -16 | 39*
CCc1cc2c(nc1CC)CCCN2S(=O)(=O)c1ccccc1C | · | · | -34 | · | 3
Cc1ccc(S(=O)(=O)NC(=O)NC(C)Cc2ccccc2)cc1 (stereo not drawn) | 4 | -1 | 4 | -4 | 24
Cc1c(C(=O)NCCc2ccccc2)oc2ccc(S(=O)(=O)N3CCOCC3)cc12 | 7 | 3 | 29 | -8 | 38*
O=C(COc1ccc(Cl)cc1)Nc1nc(-c2ccc(S(=O)(=O)N3CCOCC3)cc2)cs1 | 4 | 2 | 62* | -4 | 17
O=C(c1ccccc1)N1CCN(c2ncccn2)CC1 | 1 | -1 | -26 | -10 | 2
CNc1ncnc2c1ncn2[C@H]1CN(Cc2ccco2)C[C@@H](CO)O1 | · | · | -9 | · | 1
Cc1ccc2nc(-c3cccc(Cl)c3)c(Cc3ccccc3C(F)(F)F)n2c1 | · | · | -16 | · | 4
COc1ccc2c(COC(=O)c3cccc(S(=O)(=O)NCC(C)C)c3)cc(=O)oc2c1 | 7 | 7 | 65* | -28 | 10
CC(=O)NCCc1nc2ccccc2n1CCOc1ccccc1 | 1 | 2 | -23 | 1 | 39*
COc1ccc(-c2cc(C(=O)N(C)CCc3ccc(OC)c(OC)c3)c3ccccc3n2)cc1 | · | · | 49* | · | 12
Cc1cccc(N(CC(=O)NCc2ccc3c(c2)OCO3)C(=O)CCC(=O)Nc2ccccn2)c1C | · | · | 52* | · | 19
Cc1nc2ccc(NC(=O)c3cccc(S(=O)(=O)N(C)c4ccccc4)c3)cc2s1 | 5 | 0 | · | -9 | ·
